Where “and” joins values, the source holds several entries; their conditions need not be identical. Identical values can stand only once.
Tested on: Fibroblast
Experiment: Multiplex assay against human fibroblast
Type: toxicity, cell-based
Outline: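 Hoechst33342, BioTracker Green Microtubule Cytoskeleton Dye, MitoTracker Red and Annexin V Alexa Fluor 680 were added to live cells at seeding, and imaging on a CQ1 microscope at 37°C and 5% CO2 followed compound addition. Gating by CellPathfinder machine learning separated cells into Hoechst high-intensity objects or normal cells, then normal cells into healthy, pyknosed or fragmented nuclei, then pyknosed cells into mitotic or apoptotic. Per cents of healthy-nucleus cells are reported for the tubulin, mitochondrial-mass and membrane-permeability phenotypes.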

[1] = 12 h, 1 µM, compound concentration 1 uM
[2] = 12 h, 10 µM, compound concentration 10 uM
[3] = 24 h, 1 µM, compound concentration 1 uM
[4] = 24 h, 10 µM, compound concentration 10 uM
[5] = 48 h, 1 µM, compound concentration 1 uM
[6] = 48 h, 10 µM, compound concentration 10 uM

CC(=O)NCCc1c(Cc2ccccc2)[nH]c2ccccc12 [LUZINDOLE]
Population Apoptotic (%) [1]: 41% and 40%
Population Fragmented Nuclei (%) [1]: 15% and 25%
Population Healthy Nuclei (%) [1]: 65% and 39%
Population Hoechst High Intensity Objects (%) [1]: 1% and 4%
Population Membrane Permeable-Phenotype (%) [1]: 2% and 9%
Population Mitochondria Different-Phenotype (%) [1]: 7% and 11%
Population Mitotic Cells (%) [1]: 58% and 59%
Population Normal (%) [1]: 98% and 95%
Population Pyknosed Nuclei (%) [1]: 18% and 34%
Population Tubulin-Different-Phenotype (%) [1]: 30% and 50%
Total Cell Count [1]: 129 and 134
Population Apoptotic (%) [2]: 19% and 21%
Population Fragmented Nuclei (%) [2]: 15% and 26%
Population Healthy Nuclei (%) [2]: 69% and 59%
Population Hoechst High Intensity Objects (%) [2]: 2%
Population Mitochondria Different-Phenotype (%) [2]: 7% and 4%
Population Mitotic Cells (%) [2]: 80% and 78%
Population Normal (%) [2]: 97%
Population Pyknosed Nuclei (%) [2]: 15% and 13%
Population Tubulin-Different-Phenotype (%) [2]: 42% and 32%
Total Cell Count [2]: 140 and 105
Population Apoptotic (%) [3]: 54% and 45%
Population Fragmented Nuclei (%) [3]: 21% and 25%
Population Healthy Nuclei (%) [3]: 61% and 47%
Population Hoechst High Intensity Objects (%) [3]: 0% and 5%
Population Membrane Permeable-Phenotype (%) [3]: 0% and 8%
Population Mitochondria Different-Phenotype (%) [3]: 3% and 8%
Population Mitotic Cells (%) [3]: 45% and 54%
Population Normal (%) [3]: 99% and 94%
Population Pyknosed Nuclei (%) [3]: 16% and 26%
Total Cell Count [3]: 134 and 137
Population Apoptotic (%) [4]: 47% and 23%
Population Fragmented Nuclei (%) [4]: 15% and 27%
Population Healthy Nuclei (%) [4]: 67% and 59%
Population Hoechst High Intensity Objects (%) [4]: 2% and 3%
Population Membrane Permeable-Phenotype (%) [4]: 1% and 5%
Population Mitochondria Different-Phenotype (%) [4]: 5% and 3%
Population Mitotic Cells (%) [4]: 52% and 76%
Population Normal (%) [4]: 97% and 96%
Population Pyknosed Nuclei (%) [4]: 17% and 12%
Population Tubulin-Different-Phenotype (%) [4]: 29% and 33%
Total Cell Count [4]: 138 and 105
Population Apoptotic (%) [5]: 75% and 39%
Population Fragmented Nuclei (%) [5]: 15% and 27%
Population Healthy Nuclei (%) [5]: 72% and 55%
Population Hoechst High Intensity Objects (%) [5]: 5% and 8%
Population Membrane Permeable-Phenotype (%) [5]: 2% and 9%
Population Mitochondria Different-Phenotype (%) [5]: 3% and 5%
Population Mitotic Cells (%) [5]: 25% and 60%
Population Normal (%) [5]: 94% and 91%
Population Pyknosed Nuclei (%) [5]: 12% and 16%
Population Tubulin-Different-Phenotype (%) [5]: 24% and 46%
Total Cell Count [5]: 134 and 149
Population Apoptotic (%) [6]: 80% and 54%
Population Fragmented Nuclei (%) [6]: 19% and 34%
Population Healthy Nuclei (%) [6]: 70% and 54%
Population Hoechst High Intensity Objects (%) [6]: 3% and 4%
Population Membrane Permeable-Phenotype (%) [6]: 0% and 3%
Population Mitochondria Different-Phenotype (%) [6]: 3%
Population Mitotic Cells (%) [6]: 20% and 45%
Population Normal (%) [6]: 96% and 95%
Population Pyknosed Nuclei (%) [6]: 10%
Population Tubulin-Different-Phenotype (%) [6]: 34% and 50%
Total Cell Count [6]: 147 and 111

CN(C)CCOc1ccc(/C(=C(/CCCO)c2ccccc2)c2ccc(O)cc2)cc1
Population Apoptotic (%) [1]: 9.46% and 11.76%
Population Fragmented Nuclei (%) [1]: 12.72% and 6.58%
Population Healthy Nuclei (%) [1]: 54.82% and 78.51%
Population Hoechst High Intensity Objects (%) [1]: 0%
Population Membrane Permeable-Phenotype (%) [1]: 2.4% and 1.12%
Population Mitochondria Different-Phenotype (%) [1]: 12.8% and 16.2%
Population Mitotic Cells (%) [1]: 90.54% and 88.24%
Population Normal (%) [1]: 100%
Population Pyknosed Nuclei (%) [1]: 32.46% and 14.91%
Population Tubulin-Different-Phenotype (%) [1]: 20.8% and 30.73%
Total Cell Count [1]: 228
Population Apoptotic (%) [2]: 12.82% and 32.5%
Population Fragmented Nuclei (%) [2]: 12.81% and 6.25%
Population Healthy Nuclei (%) [2]: 54.96% and 65.97%
Population Hoechst High Intensity Objects (%) [2]: 0%
Population Membrane Permeable-Phenotype (%) [2]: 12.03% and 4.21%
Population Mitochondria Different-Phenotype (%) [2]: 33.83% and 24.74%
Population Mitotic Cells (%) [2]: 87.18% and 67.5%
Population Normal (%) [2]: 100%
Population Pyknosed Nuclei (%) [2]: 32.23% and 27.78%
Population Tubulin-Different-Phenotype (%) [2]: 69.92% and 80%
Total Cell Count [2]: 242 and 288
Population Fragmented Nuclei (%) [3]: 7.69% and 4.15%
Population Healthy Nuclei (%) [3]: 73.68% and 82.16%
Population Hoechst High Intensity Objects (%) [3]: 0%
Population Membrane Permeable-Phenotype (%) [3]: 2.2% and 3.03%
Population Mitochondria Different-Phenotype (%) [3]: 9.34% and 7.58%
Population Mitotic Cells (%) [3]: 93.48% and 78.79%
Population Normal (%) [3]: 100%
Population Pyknosed Nuclei (%) [3]: 18.62% and 13.69%
Population Tubulin-Different-Phenotype (%) [3]: 22.53% and 32.32%
Total Cell Count [3]: 247 and 241
Population Apoptotic (%) [4]: 20.78% and 46.67%
Population Fragmented Nuclei (%) [4]: 6.59% and 4.58%
Population Healthy Nuclei (%) [4]: 63.57% and 79.58%
Population Hoechst High Intensity Objects (%) [4]: 0%
Population Membrane Permeable-Phenotype (%) [4]: 6.1% and 8.41%
Population Mitochondria Different-Phenotype (%) [4]: 37.8% and 22.57%
Population Mitotic Cells (%) [4]: 79.22% and 53.33%
Population Normal (%) [4]: 100%
Population Pyknosed Nuclei (%) [4]: 29.84% and 15.85%
Population Tubulin-Different-Phenotype (%) [4]: 85.37% and 84.07%
Total Cell Count [4]: 258 and 284
Population Apoptotic (%) [5]: 53.33% and 35.71%
Population Fragmented Nuclei (%) [5]: 8.78% and 7.97%
Population Healthy Nuclei (%) [5]: 85.5% and 86.45%
Population Hoechst High Intensity Objects (%) [5]: 0%
Population Membrane Permeable-Phenotype (%) [5]: 0% and 4.61%
Population Mitotic Cells (%) [5]: 46.67% and 64.29%
Population Normal (%) [5]: 100%
Population Pyknosed Nuclei (%) [5]: 5.73% and 5.58%
Total Cell Count [5]: 262 and 251
Population Apoptotic (%) [6]: 35.29% and 73.91%
Population Fragmented Nuclei (%) [6]: 11.83% and 8.67%
Population Healthy Nuclei (%) [6]: 83.6% and 83.67%
Population Hoechst High Intensity Objects (%) [6]: 0%
Population Membrane Permeable-Phenotype (%) [6]: 2.89% and 5.58%
Population Mitochondria Different-Phenotype (%) [6]: 6.75% and 12.75%
Population Mitotic Cells (%) [6]: 64.71% and 26.09%
Population Normal (%) [6]: 100%
Population Pyknosed Nuclei (%) [6]: 4.57% and 7.67%
Population Tubulin-Different-Phenotype (%) [6]: 53.05% and 80.48%
Total Cell Count [6]: 372 and 300
